Published values pooled from the literature.
Protocols differ between the studies behind these lines. In brackets after ≈: the same amount, converted by molar mass.

O=C(O)c1ccc(-n2cc(COC3=CC(=O)c4ccccc4C3=O)nn2)cc1  IC50 (Escherichia coli; microbial growth; broth dilution; ATCC25922): 22.6 µg/mL (≈ 60.1 µM)
Cc1ccc2nc(-n3nc(C)c4c3-c3ccccc3C4=O)sc2c1  inhibition zone (Staphylococcus aureus; microbial growth; well diffusion; NCIM5021; 1000 µg/mL): 12 mm
O=C(O)c1cn(C2CC2)c2cc(N3CCNCC3)c(F)cc2c1=O  IC50 (Escherichia coli; microbial growth; broth dilution; ATCC25922): 0.125 µg/mL (≈ 0.377 µM)
O=C1NC(=S)N/C1=C\c1c2ccccc2c(-c2ccc(N(c3ccccc3)c3ccccc3)cc2)c2ccccc12  MBC (Micrococcus luteus; microbial killing; broth dilution; ATCC10240): > 1000 µg/mL
Cc1ccc(-n2cc(COC3=CC(=O)c4ccccc4C3=O)nn2)cc1  IC50 (Escherichia coli; microbial growth; broth dilution; ATCC25922): 224 µg/mL (≈ 647 µM)
COc1ccc(-c2ccc3c(N4CCOC[C@@H]4C)nc(N4CCOC[C@@H]4C)nc3n2)cc1CO  MIC (Staphylococcus aureus; microbial growth; NCTC8325): > 30 µM
CC(C)Cc1nn(-c2nc3ccc(Br)cc3s2)c2c1C(=O)c1ccccc1-2  inhibition zone (Staphylococcus aureus; microbial growth; well diffusion; NCIM5021; 500 µg/mL): 14 mm
Fc1ccc(-n2cc(COc3cccc4cccnc34)nn2)cc1  IC50 (Escherichia coli; microbial growth; broth dilution; ATCC25922): 405 µg/mL (≈ 1260 µM)
Cc1cc(NC(=O)Nc2ccc3c(c2)OC(F)(F)O3)ccc1Cl  MIC (Staphylococcus aureus; microbial growth; NCTC8325): 0.5 µM (≈ 0.17 µg/mL)
O=C(Nc1ccccc1-c1ccc(F)c(F)c1)c1nccnc1C(F)(F)F  EC50 (Alternaria solani; microbial growth): 0.15 µg/mL (≈ 0.395 µM)
O=C1NC(=S)S/C1=C\c1c2ccccc2c(-c2ccc(N(c3ccccc3)c3ccccc3)cc2)c2ccccc12  MBC (Micrococcus luteus; microbial killing; broth dilution; ATCC10240): > 1000 µg/mL
Cc1ccc2nc(-n3nc(C(C)C)c4c3-c3ccccc3C4=O)sc2c1  inhibition zone (Staphylococcus aureus; microbial growth; well diffusion; NCIM5021; 250 µg/mL): 13 mm
CNC(=O)c1cc(Oc2ccc(NC(=O)Nc3cc(C(C)(C)C)nn3-c3ccc4ncccc4c3)c(F)c2)ccn1  MIC (Staphylococcus aureus; microbial growth; NCTC8325): > 30 µM
Cc1nn(-c2nc3ccc(Cl)cc3s2)c2c1C(=O)c1ccccc1-2  inhibition zone (Staphylococcus aureus; microbial growth; well diffusion; NCIM5021; 125 µg/mL): 10 mm
O=C(Nc1c[nH]nc1-c1nc2ccc(CN3CCOCC3)cc2[nH]1)NC1CC1  MIC (Staphylococcus aureus; microbial growth; NCTC8325): > 30 µM
O=C(O)CN1C(=O)/C(=C/c2ccc(-c3ccc(N(c4ccccc4)c4ccccc4)cc3)cc2)NC1=S  MBC (Micrococcus luteus; microbial killing; broth dilution; ATCC10240): 31.3 µg/mL (≈ 61.9 µM)
O=C1C=C(OCc2cn(-c3ccc([N+](=O)[O-])cc3)nn2)C(=O)c2ccccc21  IC50 (Escherichia coli; microbial growth; broth dilution; ATCC25922): 396 µg/mL (≈ 1050 µM)
O=C1NC(=S)N/C1=C\c1ccc(-c2ccc(N(c3ccccc3)c3ccccc3)cc2)cc1  MBC (Micrococcus luteus; microbial killing; broth dilution; ATCC10240): > 1000 µg/mL
COc1ccc2nc(-n3nc(CC(C)C)c4c3-c3ccccc3C4=O)sc2c1  inhibition zone (Staphylococcus aureus; microbial growth; well diffusion; NCIM5021; 500 µg/mL): 12 mm
Cc1ccc(Nc2nccc(N(C)c3ccc4c(C)n(C)nc4c3)n2)cc1S(N)(=O)=O  MIC (Staphylococcus aureus; microbial growth; NCTC8325): > 30 µM
CCCCS(=O)(=O)Oc1cccc2cccnc12  IC50 (Escherichia coli; microbial growth; broth dilution; ATCC25922): 194 µg/mL (≈ 732 µM)
COc1ccc2nc(-n3nc(C)c4c3-c3ccccc3C4=O)sc2c1  inhibition zone (Staphylococcus aureus; microbial growth; well diffusion; NCIM5021; 500 µg/mL): 12 mm
CC[C@@H]1C(=O)N(C)c2cnc(Nc3ccc(C(=O)N[C@H]4CC[C@H](N5CCN(CC6CC6)CC5)CC4)cc3OC)nc2N1C(C)C  MIC (Staphylococcus aureus; microbial growth; NCTC8325): > 30 µM
O=C(O)c1ccc(-n2cc(COc3cccc4cccnc34)nn2)cc1  IC50 (Escherichia coli; microbial growth; broth dilution; ATCC25922): 108 µg/mL (≈ 313 µM)
CCCS(=O)(=O)Nc1ccc(F)c(C(=O)c2c[nH]c3ncc(Cl)cc23)c1F  MIC (Staphylococcus aureus; microbial growth; NCTC8325): > 30 µM
O=C1C=C(OCc2cn(-c3ccc(Cl)cc3)nn2)C(=O)c2ccccc21  IC50 (Escherichia coli; microbial growth; broth dilution; ATCC25922): 306 µg/mL (≈ 836 µM)
O=C(O)CN1C(=O)/C(=C/c2c3ccccc3c(-c3ccc(N(c4ccccc4)c4ccccc4)cc3)c3ccccc23)SC1=S  MBC (Micrococcus luteus; microbial killing; broth dilution; ATCC10240): 125 µg/mL (≈ 201 µM)
CNC(=O)c1cc(Oc2ccc(NC(=O)Nc3ccc(Cl)c(C(F)(F)F)c3)c(F)c2)ccn1  MIC (Staphylococcus aureus; microbial growth; NCTC8325): 3 µM (≈ 1.45 µg/mL)
CC(C)c1nn(-c2nc3ccc(Br)cc3s2)c2c1C(=O)c1ccccc1-2  inhibition zone (Staphylococcus aureus; microbial growth; well diffusion; NCIM5021; 125 µg/mL): 11 mm
O=C(O)CN1C(=O)/C(=C/c2ccc(-c3ccc(N(c4ccccc4)c4ccccc4)cc3)cc2)SC1=S  MBC (Micrococcus luteus; microbial killing; broth dilution; ATCC10240): 31.3 µg/mL (≈ 59.9 µM)
Cc1nn(-c2nc3ccc(Br)cc3s2)c2c1C(=O)c1ccccc1-2  inhibition zone (Staphylococcus aureus; microbial growth; well diffusion; NCIM5021; 250 µg/mL): 11 mm
O=C(N/N=C/c1ccc([N+](=O)[O-])o1)c1ccc(O)cc1  MIC90 (Escherichia coli; microbial growth; ATCC35218): 0.98 µg/mL (≈ 3.56 µM)
